These results are taken from ChEMBL document CHEMBL1649422, “Synthesis and molecular modeling of novel tetrahydro-β-carboline derivatives with phosphodiesterase 5 inhibitory and anticancer properties” (J Med Chem, 2011).

Assay [1] deals with MDA-MB-231. Put plainly: Growth inhibition of human MDA-MB-231 cells after 72 hrs by luminescence assay. The assay is classed as functional, cell-based. The following applies: MDA-MB-231, 72 h. The method in brief:
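MDA-MB-231 cells grown in RPMI 1640 with 5% FBS, 2 mM glutamine and antibiotics at 37 °C, 5% CO2. Cells were harvested at 70–90% confluence, used only if viability >95%, and seeded at 5000 cells/well. Dosing followed 18–24 h later, with final DMSO 0.1%. Viability was read after 72 h by CellTiter-Glo luminescence. IC50 came from eight concentrations in quadruplicate, fitted to a four-parameter logistic.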

The target of assay [2] is T1, cGMP-specific 3',5'-cyclic phosphodiesterase (Homo sapiens, UniProt O76074). Put plainly: Inhibition of human recombinant PDE5 at 10 uM after 30 mins by fluorescence polarization assay.
In assay [3] the test system is MDA-MB-231. Put plainly: Growth inhibition of human MDA-MB-231 cells at 10 uM after 72 hrs by luminescence assay. It is filed as functional. To be noted: MDA-MB-231, 72 h.
The target in assay [4] is T1, cGMP-specific 3',5'-cyclic phosphodiesterase. Description: Inhibition of human recombinant PDE5 after 30 mins by fluorescence polarization assay. The method in brief:
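Recombinant human PDE5A at 12.5 units/mL was preincubated 30 min with compound or vehicle. Then 50 nM TAMRA-cGMP was added and the mix incubated 1.5 h at 30 °C. IMAP binding reagent was added for 30 min at 30 °C and fluorescence polarization read. IC50 came from a 10-concentration series in quadruplicate, fitted to a four-parameter logistic.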
(Fluorescence polarisation rises when a labelled molecule tumbles more slowly, as on binding a larger partner.)

In general, IC50 refers to the concentration that inhibits the measured activity by half. Broadly, the inhibition is the change of the read-out against control, counted positive when it falls. As to `COC(=O)[C@H]1Cc2c([nH]c3ccccc23)[C@H](c2ccc(Cl)cc2Cl)N1`, the midpoint of inhibition in assay [1], the IC50, lay at 6730 nM. In addition, the inhibition in assay [2] is 40%. In addition, at 10 µM the inhibition in assay [3] was 78%.

For the compound `CC(C)(C)N1C(=O)[C@H]2Cc3c([nH]c4ccccc34)[C@@H](c3ccc(Cl)c(Cl)c3)N2C1=O`, the IC50 came out at 1870 nM in assay [4] and 3250 nM in assay [1]. In addition, in assay [2], the inhibition was 82%. In addition, testing at 10 µM in assay [3] gave an inhibition of 99%.

As to `CC(C)(C)N1CC(=O)N2[C@@H](c3ccc(Cl)cc3Cl)c3[nH]c4ccccc4c3C[C@H]2C1=O`, the results for the half-inhibitory concentration (IC50) in assay [4] and in assay [1] were 1350 nM and 2590 nM, respectively. The inhibition in assay [2] is 78%.

Regarding `COC(=O)[C@H]1Cc2c([nH]c3ccccc23)[C@H](c2ccc(Cl)cc2Cl)N1C(=O)CCl`, it took 70 nM to reach half-maximal inhibition in assay [1] (IC50). Besides, in assay [2], the inhibition was 25%.

Take `CCN1C(=O)[C@@H]2Cc3c([nH]c4ccccc34)[C@H](c3ccc(Cl)c(Cl)c3)N2C1=O`: the IC50 came to 8750 nM in assay [4] and 4780 nM in assay [1].

As for `CCN1CC(=O)N2[C@@H](c3ccc(Cl)c(Cl)c3)c3[nH]c4ccccc4c3C[C@H]2C1=O`, the IC50 in assay [4] was determined as 3300 nM. In assay [2], the inhibition came to 67%. Moreover, the inhibition at 10 µM in assay [3] came to 35%.

For `COC(=O)[C@H]1Cc2c([nH]c3ccccc23)[C@@H](c2ccc(Cl)c(Cl)c2)N1`, the IC50 in assay [4] was determined as 1610 nM. For the same compound, the inhibition in assay [2] was found to be 78%. Further, 10 µM produced 43% inhibition in assay [3].

For the compound `CCN1C(=O)[C@H]2Cc3c([nH]c4ccccc34)[C@@H](c3ccc(Cl)c(Cl)c3)N2C1=O`, the 50% inhibitory concentration (IC50) in assay [4] was 150 nM. Also, the inhibition in assay [2] was found to be 95%. Testing at 10 µM in assay [3] gave an inhibition of 50%.

As for `CC(C)(C)N1C(=O)[C@@H]2Cc3c([nH]c4ccccc34)[C@@H](c3ccc(Cl)c(Cl)c3)N2C1=O`, the concentration for half-maximal inhibition (IC50) in assay [4] came out at 12 nM. Also, the inhibition in assay [2] stood at 88%. Moreover, testing at 10 µM in assay [3] gave an inhibition of 60%.

For `CCN1C(=O)[C@@H]2Cc3c([nH]c4ccccc34)[C@@H](c3ccc(Cl)c(Cl)c3)N2C1=O`, the half-maximal inhibitory concentration (IC50) in assay [4] was 300 nM. In assay [2], the inhibition amounted to 90%. In assay [3], this compound returned an inhibition at 10 µM of 18%.

Compound `COC(=O)[C@@H]1Cc2c([nH]c3ccccc23)[C@H](c2ccc(Cl)c(Cl)c2)N1` registered a half-inhibitory concentration (IC50) in assay [1] of 6980 nM. In assay [2], the inhibition was 18%. In assay [3], this compound yielded an inhibition at 10 µM of 62%.

For the compound `COC(=O)[C@H]1Cc2c([nH]c3ccccc23)[C@@H](c2ccc(Cl)cc2Cl)N1C(=O)CCl`, the figures for the IC50 in assay [4] and in assay [1] were 2300 nM and 560 nM, respectively. The inhibition in assay [2] was 66%.

`CC(C)(C)N1CC(=O)N2[C@@H](c3ccc(Cl)cc3Cl)c3[nH]c4ccccc4c3C[C@@H]2C1=O`: the IC50 came to 1260 nM in assay [4] and 2920 nM in assay [1].

With `COC(=O)[C@@H]1Cc2c([nH]c3ccccc23)[C@H](c2ccc(Cl)cc2Cl)N1C(=O)CCl`, the IC50 in assay [4] worked out at 380 nM. In addition, the inhibition in assay [2] worked out at 99%. Moreover, the inhibition at 10 µM in assay [3] came out at 55%.

Take `COC(=O)[C@@H]1Cc2c([nH]c3ccccc23)[C@@H](c2ccc(Cl)cc2Cl)N1C(=O)CCl`: the midpoint of inhibition in assay [1], the IC50, lay at 1240 nM. Also, in assay [2], the inhibition is 38%. The compound further returned an inhibition at 10 µM in assay [3] of 98%.

Take `COC(=O)[C@@H]1Cc2c([nH]c3ccccc23)[C@@H](c2ccc(Cl)cc2Cl)N1`: the IC50 in assay [4] came to 570 nM. Moreover, in assay [2], the inhibition was found to be 82%. This compound also registered an inhibition at 10 µM in assay [3] of 28%.

`CN1CC(=O)N2[C@H](c3ccc(Cl)cc3Cl)c3[nH]c4ccccc4c3C[C@H]2C1=O`: in assay [4], the IC50 is 50 nM. Besides, the inhibition in assay [2] is 95%. The compound further came in with an inhibition at 10 µM in assay [3] of 23%.

For `CCCCN1CC(=O)N2[C@H](c3ccc(Cl)cc3Cl)c3[nH]c4ccccc4c3C[C@H]2C1=O`, the concentration for half-maximal inhibition (IC50) in assay [4] was found to be 290 nM. Moreover, the inhibition in assay [2] was 89%. The inhibition at 10 µM in assay [3] turned out to be 42%.

`COC(=O)[C@H]1Cc2c([nH]c3ccccc23)[C@H](c2ccc(Cl)c(Cl)c2)N1` gave an IC50 in assay [1] of 4620 nM. In assay [2], the inhibition was found to be 50%. In assay [3], this compound displayed an inhibition at 10 µM of 100%.
